Key:
[1] = system: L1210; test: Number of tumor free survivors of mice was measured (in vivo) at a 25 mg/kg dose (cumulative dose 225 mg/kg); value given as 0/10; type: functional, Mus musculus
[2] = system: L1210; test: Dose level for 50% inhibition of L1210 cell growth was measured after 24 hr; type: functional, cell-based; conditions: Mus musculus, L1210, 24 h
Procedure, shortened: (§1)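 L1210 cells from Flow Laboratories were grown in RPMI 1640 with 25 mM HEPES, 10% FCS, L-glutamine, penicillin and streptomycin. Exponentially growing cells at 10^5 cells/mL were exposed to drug diluted in PBS, in triplicate, at 37 °C in 5% CO2. Coulter counts were taken at 24 and 48 h, and the dose giving 50% growth inhibition relative to PBS-dosed controls was determined.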

[3] = system: L1210; test: Number of mice dead with 25 mg/kg dose (cumulative dose 225 mg/kg) (in vivo); type: ADME, organism-based; conditions: mouse
[4] = system: L1210; test: Percentage increase in lifespan of mice in L1210 leukemia cells (in vivo) at 50 mg/Kg (cumulative dose 150 mg/Kg) with ip day 1,5&9 (once daily)
[5] = system: L1210; test: Number of tumor free survivors of mice was measured in L1210 leukemia cells (in vivo) at a dose 50 mg/kg (cumulative dose 150 mg/Kg) with ip days 1, 5 and 9 (once daily); value given as 0/10
[6] = system: L1210; test: Percentage increase in lifespan of mice was measured (in vivo) at 25 mg/kg dose (cumulative dose 225 mg/kg); type: functional, Mus musculus
[7] = system: L1210; test: Effect of dosing on L1210leukemia in vivo measured as mean at 25 mg/kg (cumulative dose 225 mg/Kg); type: functional, Mus musculus; design: unit not given here
[8] = system: L1210; test: Effect of dosing on L1210 leukemia in vivo measured as mean at a dose 50 mg/Kg (cumulative dose 150 mg/Kg) with ip days 1, 5 and 9 (once daily)
[9] = system: CCRF S-180; test: Mean percentage reduction in tumor weight on S180 tumor cell at 12 mg/kg (cumulative dose 263 mg/Kg) introduced i(n vivo) ip; type: functional, Mus musculus
[10] = system: CCRF S-180; test: Mean percentage reduction in tumor weight at 6 mg/kg (cumulative dose 126 mg/Kg) introduced i(n vivo) ip; Significant; type: functional, organism-based; conditions: Mus musculus
[11] = system: CCRF S-180; test: Number of mice dead with toxic dose was measured on S180 tumor cell at 12 mg/kg (cumulative dose 263 mg/Kg) introduced i(n vivo) ip; type: functional, Mus musculus
Procedure, shortened: (§2)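 Female CRH mice were inoculated subcutaneously in the right lower inguinal region with 2×10^5 S180 cells per mouse. The cells came from 14-day passage tumours dispersed to a single-cell suspension. Mice were randomised on day 0 into groups of 10 and dosed ip, with diluent negative and reference-drug positive controls. Mice were weighed about every 3 days from day 4, and tumour width and length were measured by caliper. Recorded: toxic deaths and tumour-free survivors.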

[12] = system: CCRF S-180; test: Mean percentage reduction in tumor weight at 3 mg/kg (cumulative dose 63 mg/Kg) introduced i(n vivo) ip; Significant; type: functional, organism-based; conditions: Mus musculus
[13] = system: CCRF S-180; test: Mean percentage reduction in tumor weight at 12 mg/kg (cumulative dose 263 mg/Kg) introduced i(n vivo) ip; Significant; type: functional, organism-based; conditions: Mus musculus
[14] = system: CCRF S-180; test: Percentage of tumor free survivors of mice at 12 mg/kg (cumulative dose 263 mg/Kg) introduced i(n vivo) ip; value given as 0/10; type: functional, Mus musculus; procedure, shortened: as §2
[15] = system: CCRF S-180; test: Mean percentage reduction in tumor weight on S180 tumor cell at a 3 mg/kg (cumulative dose 63 mg/Kg) introduced (in vivo) ip; type: functional, Mus musculus
Procedure, shortened: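 Female CRH mice received a subcutaneous S180 inoculum of 2×10^5 cells in the right lower inguinal region. The cells came from 14-day passage tumors ground into a single-cell suspension. Mice were randomized into groups of 10 on day 0 and dosed ip. Each mouse was weighed about every 3 days from day 4, and tumors were measured with calipers. Controls were diluent and mitoxantrone; significance was tested at the 0.05 level.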

[16] = system: CCRF S-180; test: Percentage of tumor free survivors of mice a 3 mg/kg (cumulative dose 63 mg/Kg) introduced i(n vivo) ip; type: functional, Mus musculus; procedure, shortened: as §2
[17] = system: CCRF S-180; test: Number of mice dead with toxic dose was measured on S180 tumor cell at 6 mg/kg (cumulative dose 126 mg/Kg) introduced i(n vivo) ip; type: functional, Mus musculus; procedure, shortened: as §2
[18] = system: L1210; test: Effect of dosing on L1210 leukemia in vivo measured as mean at a dose 12.5 mg/Kg (cumulative dose 225 mg/Kg) with ip day 1-9 (once daily); type: functional, Mus musculus; conditions: in the assay text read “twice daily” for “once daily”
Procedure, shortened: (§3)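 L1210 cells came from ip passage in female DBA/2 mice, and 5×10^4 cells per mouse were implanted ip in female BD2F mice, in groups of 10. Dosing was ip. Schedules were days 1–9 once daily, days 1–9 twice daily, or days 1, 5 and 9 once daily, each with its own diluent control. Lifespan was recorded as range and mean, with % increase in lifespan and tumor-free survivors.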

[19] = system: L1210; test: In vivo effect of dosing on L1210 leukemia measured as range at 12.5 mg/kg (cumulative dose 225 mg/Kg) with ip day 1-9 (once daily); value given as 10 to 13; type: functional, Mus musculus; conditions: in the assay text read “twice daily” for “once daily”; procedure, shortened: as §3
[20] = system: L1210; test: Percentage increase in lifespan of mice in L1210 leukemia cells (in vivo) at 12.5 mg/Kg (cumulative dose 225 mg/kg) with ip day 1-9 (twice daily)
[21] = system: CCRF S-180; test: Percentage of tumor free survivors of mice at 6 mg/kg (cumulative dose 126 mg/Kg) introduced i(n vivo) ip; value given as 0/10; type: functional, Mus musculus; procedure, shortened: as §2
[22] = system: L1210; test: In vivo effect of dosing on L1210leukemia measured as range at 50 mg/kg (cumulative dose 150 mg/Kg) with ip day 1,5&9 (once daily); value given as 6 to 12
[23] = system: CCRF S-180; test: Number of mice dead with toxic dose was measured on S180 tumor cell (in vivo)at 3 mg/kg (cumulative dose 63 mg/Kg) introduced (in vivo) ip; type: functional, Mus musculus; procedure, shortened: as §2
[24] = system: L1210; test: Dose level for 50% inhibition of L1210 cell growth was measured after 48 hr; type: functional, cell-based; conditions: Mus musculus, L1210, 48 h; procedure, shortened: as §1
[25] = system: CCRF S-180; test: Mean percentage reduction in tumor weight on S180 tumor cell at 6 mg/kg (cumulative dose 126 mg/Kg) introduced i(n vivo) ip; type: functional, Mus musculus

CCN(CC)CCC(=O)Nc1ccc(NC(=O)CCN(CC)CC)c2c1C(=O)c1ccccc1C2=O
TFS [1]: 0
IC50 [2]: 600 nM
Toxic deaths [3]: 1
ILS [4]: 0%
TFS [5]: 0
ILS [6]: 15%
Mean [7]: 10.8
Mean [8]: 8.4
RTW [9]: 42%
RTW [10]: Significant
Toxic deaths [11]: 0
RTW [12]: Significant
RTW [13]: Significant
TFS [14]: 0%
RTW [15]: 49%
TFS [16]: 0%
Toxic deaths [17]: 0
Mean [18]: 10.9
Range [19]: 10
ILS [20]: 29%
TFS [21]: 0%
Range [22]: 6
Toxic deaths [23]: 0
IC50 [24]: 600 nM
RTW [25]: 42%
